Experimental data as given in ChEMBL document CHEMBL4811275, “Iodinated 1,2-diacylhydrazines, benzohydrazide-hydrazones and their analogues as dual antimicrobial and cytotoxic agents” (Bioorg Med Chem, 2021).
Values after ≈ are worked out from the molar mass of the structure shown.

What was measured:
Staphylococcus aureus [1] = assay: Antibacterial activity against Staphylococcus aureus ATCC 29213 assessed as reduction in bacterial growth incubated for 24 hrs by broth microdilution method; assay type: functional
Outline: (§1)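 Cation-adjusted Mueller-Hinton broth microdilution per EUCAST, modified; compounds from DMSO stocks, final DMSO ≤1% v/v; scale starting from 0.49 µM. Static incubation at 35 ± 2 °C, dark, humidified, read at 24 and 48 h. MIC = lowest concentration with no visible growth by eye; duplicates, parallel readings within one dilution step; growth and medium/DMSO controls included.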

Staphylococcus aureus [2] = assay: Antibacterial activity against Staphylococcus aureus ATCC 29213 assessed as reduction in bacterial growth incubated for 48 hrs by broth microdilution method; assay type: functional; outline: as §1
Staphylococcus aureus [3] = assay: Antibacterial activity against methicillin-resistant Staphylococcus aureus ATCC 43300 assessed as reduction in bacterial growth incubated for 24 hrs by broth microdilution method; assay type: functional
Outline: (§2)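 EUCAST-based broth microdilution in cation-adjusted Mueller-Hinton broth. DMSO stocks, final DMSO ≤1% v/v, concentration scale starting from 0.49 µM. Static incubation at 35 ± 2 °C, dark and humidified. Run in duplicate, accepted only if parallel MICs differ by at most one dilution step. MIC is the lowest concentration with no visible growth by naked eye.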

Staphylococcus aureus [4] = assay: Antibacterial activity against methicillin-resistant Staphylococcus aureus ATCC 43300 assessed as reduction in bacterial growth incubated for 48 hrs by broth microdilution method; assay type: functional; outline: as §2
[5] = test system: Staphylococcus epidermidis; assay: Antibacterial activity against Staphylococcus epidermidis ATCC 12228 assessed as reduction in bacterial growth incubated for 24 hrs by broth microdilution method; assay type: functional; outline: as §1
[6] = test system: Staphylococcus epidermidis; assay: Antibacterial activity against Staphylococcus epidermidis ATCC 12228 assessed as reduction in bacterial growth incubated for 48 hrs by broth microdilution method; assay type: functional; outline: as §1
Enterococcus faecalis [7] = assay: Antibacterial activity against Enterococcus faecalis ATCC 29212 assessed as reduction in bacterial growth incubated for 24 hrs by broth microdilution method; assay type: functional; outline: as §1
Enterococcus faecalis [8] = assay: Antibacterial activity against Enterococcus faecalis ATCC 29212 assessed as reduction in bacterial growth incubated for 48 hrs by broth microdilution method; assay type: functional; outline: as §1
Escherichia coli [9] = assay: Antibacterial activity against Escherichia coli ATCC 25922 assessed as reduction in bacterial growth incubated for 24 hrs by broth microdilution method; assay type: functional; outline: as §1
Escherichia coli [10] = assay: Antibacterial activity against Escherichia coli ATCC 25922 assessed as reduction in bacterial growth incubated for 48 hrs by broth microdilution method; assay type: functional; outline: as §1
HepG2 = assay: Cytotoxicity against human HepG2 cells assessed as reduction in cell viability incubated for 24 hrs by cell-titer 96 aqueous one solution cell proliferation assay; assay type: functional, cell-based; details: HepG2, 24 h

SMILES	MIC (Staphylococcus aureus [1]) [µM]	MIC (Staphylococcus aureus [2]) [µM]	MIC (Staphylococcus aureus [3]) [µM]	MIC (Staphylococcus aureus [4]) [µM]	MIC [5] [µM]	MIC [6] [µM]	MIC (Enterococcus faecalis [7]) [µM]	MIC (Enterococcus faecalis [8]) [µM]	MIC (Escherichia coli [9]) [µM]	MIC (Escherichia coli [10]) [µM]	IC50 (HepG2) [µM]
COc1ccc(C(=O)N/N=C/c2cc(I)c(O)c(I)c2)cc1	500 (≈ 261 µg/mL)	500 (≈ 261 µg/mL)	> 500	> 500	> 500	> 500	> 500	> 500	> 500	> 500	> 100
O=C(N/N=C/c1cc(I)c(O)c(I)c1)c1ccc(C(F)(F)F)cc1	125 (≈ 70 µg/mL)	500 (≈ 280 µg/mL)	500 (≈ 280 µg/mL)	500 (≈ 280 µg/mL)	500 (≈ 280 µg/mL)	500 (≈ 280 µg/mL)	500 (≈ 280 µg/mL)	500 (≈ 280 µg/mL)	> 500	> 500	57.4
Cc1ccc(C(=O)N/N=C/c2cc(I)cc(I)c2O)cc1	> 500	> 500	> 500	> 500	> 500	> 500	> 500	> 500	> 500	> 500	> 25
O=C(NNC(=O)c1cc(I)cc(I)c1O)c1ccc([N+](=O)[O-])cc1	–	–	–	–	–	–	–	–	–	–	159
CCN1CCN(C(=O)N[C@@H](C(=O)N[C@@H]2C(=O)N3[C@@H]2SC(C)(C)[C@@H]3C(=O)O)c2ccccc2)C(=O)C1=O [PIPERACILLIN SODIUM]	1.85	–	14.8	–	> 59.3	–	7.41	–	3.71	–	–
O=C(N/N=C/c1cc(I)cc(I)c1O)c1ccc(Br)cc1	62.5 (≈ 35.7 µg/mL)	62.5 (≈ 35.7 µg/mL)	62.5 (≈ 35.7 µg/mL)	125 (≈ 71.4 µg/mL)	62.5 (≈ 35.7 µg/mL)	125 (≈ 71.4 µg/mL)	250 (≈ 143 µg/mL)	250 (≈ 143 µg/mL)	> 250	> 250	22.3
COc1ccc(C(=O)N/N=C/c2cc(I)cc(I)c2O)cc1	> 500	> 500	> 500	> 500	> 500	> 500	> 500	> 500	> 500	> 500	45.1
O=C(NNC(=O)c1cc(I)cc(I)c1O)c1ccc(F)cc1	500 (≈ 263 µg/mL)	500 (≈ 263 µg/mL)	500 (≈ 263 µg/mL)	500 (≈ 263 µg/mL)	500 (≈ 263 µg/mL)	500 (≈ 263 µg/mL)	500 (≈ 263 µg/mL)	500 (≈ 263 µg/mL)	> 500	> 500	87
COc1ccc(C(=O)NNC(=O)c2cc(I)cc(I)c2O)cc1	500 (≈ 269 µg/mL)	> 500	500 (≈ 269 µg/mL)	> 500	500 (≈ 269 µg/mL)	> 500	500 (≈ 269 µg/mL)	> 500	> 500	> 500	132
Cc1ccc(C(=O)NNC(=O)c2cc(I)cc(I)c2O)cc1	125 (≈ 65.3 µg/mL)	> 125	> 125	> 125	125 (≈ 65.3 µg/mL)	> 125	> 125	> 125	> 125	> 125	86.4
O=C(NNC(=O)c1cc(I)cc(I)c1O)c1ccc(C(F)(F)F)cc1	–	–	–	–	–	–	–	–	–	–	167
O=C(N/N=C/c1cc(I)c(O)c(I)c1)c1ccccc1	250 (≈ 123 µg/mL)	250 (≈ 123 µg/mL)	500 (≈ 246 µg/mL)	> 500	> 500	> 500	> 500	> 500	> 500	> 500	191
O=C(N/N=C/c1cc(I)cc(I)c1O)c1ccc(I)cc1	> 125	> 125	> 125	> 125	> 125	> 125	> 125	> 125	> 125	> 125	31.8
O=C(NNC(=O)c1cc(I)cc(I)c1O)c1ccccc1	–	–	–	–	–	–	–	–	–	–	98
O=C(NNC(=O)c1cc(I)cc(I)c1O)c1ccc(Br)cc1	–	–	–	–	–	–	–	–	–	–	62.8
